# According to ChEMBL document CHEMBL4330096, “Discovery of potent and selective 5-azaindazole inhibitors of leucine-rich repeat kinase 2 (LRRK2) - Part 1” (Bioorg Med Chem Lett, 2019):
# Tests used:
# [1] = target: Leucine-rich repeat serine/threonine-protein kinase 2 (Homo sapiens, UniProt Q5S007, G2019S); assay: Inhibition of recombinant human GST-tagged LRRK2 G2019S mutant catalytic domain (970 to 2527 residues) expressed in baculovirus expression system by radiometric assay
# [2] = Stability in human liver microsomes assessed as compound turnover rate measured after 40 mins; format: ADME, Microsome; details: read-out: Drug metabolism
# Summary of the method: (§1)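 In vitro incubation of compound with liver microsomes: human (HLM) for 40 min, mouse (MLM) for 30 min. Reported as % turnover of parent compound.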
# [3] = Stability in mouse liver microsomes assessed as compound turnover rate measured after 30 mins; format: ADME, Microsome; details: read-out: Drug metabolism; summary of the method: as §1
# [4] = Lipophilicity, log D of the compound at pH 7.4; format: physicochemical; details: buffer
# [5] = Ratio of drug level in mouse brain to plasma; details: read-out: BPR
# Summary of the method: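 Mice; ratio based on total (not unbound) compound concentrations in brain versus plasma.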
# Chain of Leucine-rich repeat serine/threonine-protein kinase 2 (Q5S007 whole entry G2019S, the tested form may be a part): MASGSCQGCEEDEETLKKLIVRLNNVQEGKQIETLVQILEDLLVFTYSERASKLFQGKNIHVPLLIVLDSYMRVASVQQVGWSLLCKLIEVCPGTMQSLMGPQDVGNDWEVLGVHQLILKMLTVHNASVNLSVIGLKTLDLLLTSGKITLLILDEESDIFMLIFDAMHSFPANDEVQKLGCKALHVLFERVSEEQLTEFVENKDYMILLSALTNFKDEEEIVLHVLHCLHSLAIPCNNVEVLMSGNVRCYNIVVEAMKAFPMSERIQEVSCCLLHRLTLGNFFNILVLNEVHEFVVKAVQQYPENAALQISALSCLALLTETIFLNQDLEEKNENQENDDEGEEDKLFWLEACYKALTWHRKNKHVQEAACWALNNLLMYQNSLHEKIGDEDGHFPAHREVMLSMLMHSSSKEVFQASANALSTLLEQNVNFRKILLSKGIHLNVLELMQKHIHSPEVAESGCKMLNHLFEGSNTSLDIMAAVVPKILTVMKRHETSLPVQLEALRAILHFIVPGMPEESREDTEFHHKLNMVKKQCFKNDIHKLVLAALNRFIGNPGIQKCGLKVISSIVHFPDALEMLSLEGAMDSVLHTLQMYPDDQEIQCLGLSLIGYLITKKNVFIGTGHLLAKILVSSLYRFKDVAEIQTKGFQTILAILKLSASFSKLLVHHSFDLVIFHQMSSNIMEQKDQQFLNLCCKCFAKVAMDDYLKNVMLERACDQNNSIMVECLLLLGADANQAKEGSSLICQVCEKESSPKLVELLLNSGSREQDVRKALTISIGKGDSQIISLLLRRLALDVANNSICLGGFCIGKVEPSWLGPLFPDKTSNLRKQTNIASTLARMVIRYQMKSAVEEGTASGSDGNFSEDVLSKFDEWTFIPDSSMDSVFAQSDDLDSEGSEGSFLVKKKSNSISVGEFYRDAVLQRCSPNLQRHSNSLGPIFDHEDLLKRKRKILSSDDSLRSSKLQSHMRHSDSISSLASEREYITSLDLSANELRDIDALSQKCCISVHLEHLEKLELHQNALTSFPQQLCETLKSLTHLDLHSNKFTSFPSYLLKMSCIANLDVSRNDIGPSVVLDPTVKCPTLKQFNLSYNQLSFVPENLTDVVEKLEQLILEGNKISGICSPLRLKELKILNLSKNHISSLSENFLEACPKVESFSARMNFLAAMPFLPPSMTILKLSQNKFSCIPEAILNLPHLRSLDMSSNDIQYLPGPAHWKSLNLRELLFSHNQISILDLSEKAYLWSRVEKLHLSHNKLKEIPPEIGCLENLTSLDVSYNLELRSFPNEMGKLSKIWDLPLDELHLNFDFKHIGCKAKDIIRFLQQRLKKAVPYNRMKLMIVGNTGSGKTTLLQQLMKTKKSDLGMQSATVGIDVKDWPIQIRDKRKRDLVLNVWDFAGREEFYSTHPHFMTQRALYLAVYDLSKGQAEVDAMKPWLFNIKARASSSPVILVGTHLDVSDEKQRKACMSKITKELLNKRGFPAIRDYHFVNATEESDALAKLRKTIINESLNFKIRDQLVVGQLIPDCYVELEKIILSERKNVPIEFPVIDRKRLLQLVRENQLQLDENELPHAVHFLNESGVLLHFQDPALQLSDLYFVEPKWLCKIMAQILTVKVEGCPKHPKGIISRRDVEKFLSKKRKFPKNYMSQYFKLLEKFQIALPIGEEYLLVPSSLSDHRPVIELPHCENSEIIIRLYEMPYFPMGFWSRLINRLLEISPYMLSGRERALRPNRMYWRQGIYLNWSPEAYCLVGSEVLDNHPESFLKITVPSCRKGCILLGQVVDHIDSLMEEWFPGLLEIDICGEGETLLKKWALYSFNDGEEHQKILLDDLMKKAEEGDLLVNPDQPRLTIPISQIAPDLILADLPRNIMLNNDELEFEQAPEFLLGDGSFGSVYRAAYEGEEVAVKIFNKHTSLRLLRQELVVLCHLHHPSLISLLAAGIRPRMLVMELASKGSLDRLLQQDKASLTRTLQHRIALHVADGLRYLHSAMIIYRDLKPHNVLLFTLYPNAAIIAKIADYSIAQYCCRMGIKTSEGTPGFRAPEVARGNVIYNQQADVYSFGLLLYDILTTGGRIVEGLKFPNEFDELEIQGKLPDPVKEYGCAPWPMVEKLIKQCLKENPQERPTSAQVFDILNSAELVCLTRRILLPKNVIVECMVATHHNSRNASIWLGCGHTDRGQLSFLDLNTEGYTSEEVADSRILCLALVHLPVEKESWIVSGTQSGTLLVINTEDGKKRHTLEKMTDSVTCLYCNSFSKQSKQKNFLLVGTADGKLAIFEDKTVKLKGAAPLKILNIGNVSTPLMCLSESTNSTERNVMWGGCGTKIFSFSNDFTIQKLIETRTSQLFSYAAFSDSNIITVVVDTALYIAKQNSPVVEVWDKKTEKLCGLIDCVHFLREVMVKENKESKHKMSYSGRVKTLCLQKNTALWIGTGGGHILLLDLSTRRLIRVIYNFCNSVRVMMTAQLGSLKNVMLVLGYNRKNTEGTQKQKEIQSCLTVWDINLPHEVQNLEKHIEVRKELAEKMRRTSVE
SMILES,IC50 [1],metabolised at 40 min [2],metabolised at 0.5 h [3],logD [4],Kp [5]
CC(C)n1cc(-c2n[nH]c3ccnc(NC4CCCCC4)c23)cn1,110 nM,23%,43%,3.2,–
Cc1n[nH]c2ccnc(Nc3cnn(C)c3)c12,830 nM,–,–,–,–
Cc1n[nH]c2ccnc(O[C@@H]3CCOC3)c12,250 nM,0%,13%,–,–
Cc1n[nH]c2ccnc(NCC3CC3)c12,2400 nM,–,–,–,–
Cc1nn(C)c2ccnc(NC3CCCCC3)c12,> 10000 nM,–,–,–,–
Cc1n[nH]c2ccnc(Nc3ccc(Cl)cc3)c12,390 nM,–,–,–,–
Cc1n[nH]c2ccnc(NC3CCOCC3)c12,190 nM,0%,4%,1.2,1.6
c1cc(-c2n[nH]c3ccnc(NC4CCOCC4)c23)cc(N2CCOCC2)n1,–,17%,11%,–,–
Cc1n[nH]c2ccnc(N3CCOCC3)c12,3000 nM,–,–,–,–
Cc1n[nH]c2cncc(NC3CCCCC3)c12,770 nM,–,–,–,–
Cc1n[nH]c2ccnc(N(C)C3CCCCC3)c12,1600 nM,–,–,–,–
Cc1n[nH]c2ccnc(NC3CCCC3)c12,410 nM,2%,10%,–,–
c1cc2[nH]nc(-c3cnn(C4CCCC4)c3)c2c(NC2CCOCC2)n1,170 nM,–,–,–,–
CCOc1nccc2[nH]nc(C)c12,440 nM,–,–,–,–
CC(C)Cn1cc(-c2n[nH]c3ccnc(OC4CCOCC4)c23)cn1,15 nM,–,–,–,–
Cc1n[nH]c2ccnc(OC3CCN(C)CC3)c12,1900 nM,–,–,–,–

SMILES,IC50 [1],metabolised at 40 min [2],metabolised at 0.5 h [3],logD [4],Kp [5]
Cc1noc2ccnc(NC3CCCCC3)c12,> 10000 nM,–,–,–,–
Cc1n[nH]c2ccnc(OC3CCC3)c12,170 nM,22%,41%,–,–
Cn1cc(-c2n[nH]c3ccnc(NC4CCCCC4)c23)cn1,130 nM,21%,19%,2.7,–
Cc1n[nH]c2ccnc(NC3CCC3)c12,530 nM,–,–,–,–
CC[C@H](C)Nc1nccc2[nH]nc(C)c12,300 nM,6%,9%,–,–
Cc1n[nH]c2ccnc(NCc3ccc(Cl)cc3)c12,4900 nM,–,–,–,–
c1cc2[nH]nc(-c3cnn(C4CCCC4)c3)c2c(OC2CCOCC2)n1,4 nM,–,–,–,–
CC(C)n1cc(-c2n[nH]c3ccnc(OC4CCCCC4)c23)cn1,2 nM,36%,66%,3.7,–
Cc1n[nH]c2ccnc(Nc3cccnc3)c12,> 10000 nM,–,–,–,–
Cc1n[nH]c2ccnc(NC(C)C)c12,880 nM,–,–,–,–
Cc1n[nH]c2ccnc(NC3CC3)c12,4700 nM,–,–,–,–
Cc1c[nH]c2ccnc(NC3CCCCC3)c12,> 10000 nM,–,–,–,–
CC(C)Cn1cc(-c2n[nH]c3ccnc(NC4CCOCC4)c23)cn1,410 nM,–,–,–,–
Cc1ccc(Nc2nccc3[nH]nc(C)c23)cc1,97 nM,13%,28%,–,–
Cc1n[nH]c2ccnc(OC3CCCC3)c12,86 nM,31%,42%,–,–
Cc1n[nH]c2ccnc(OC(C)C)c12,68 nM,2%,24%,–,–
